pIC50: −log10 of the molar value.
How the values were obtained:
Ctenocephalides felis = assay: Insecticidal activity against Ctenocephalides felis by artificial membrane feeding assay; type: functional
Summary of the method: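 Ex-vivo artificial membrane feeding assay, 20-25 cat fleas per titration level; compounds dissolved or suspended in bovine blood fed to fleas. LD90 taken as the concentration killing >90% of fleas.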

[1] = Displacement of [35S]nodulisporic amide from Glutamate gated chloride channel alpha subunit/GABA gated chloride channel subunit Rdl in Drosophila melanogaster head membrane
Summary of the method: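 Competition binding against [35S]nodulisporic amide (10 pM ligand) on Drosophila melanogaster head membranes. Compounds prepared as 20 mM DMSO stocks, tested from 10 µM down to 10 pM (0.1 pM for potent ones) in 0.5 log steps, in triplicate. Each compound assayed at least twice; IC50 reported as geometric mean. Where label recovery increased, the highest concentration without "precipitation" is reported instead.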

SMILES | LD90 (Ctenocephalides felis) [µM] | pIC50 [1]
CC(C)=CCc1c2c(cc3c4c([nH]c13)[C@@]1(C)[C@@H](CC[C@@H]3[C@]1(C)CC[C@]1(O)O[C@H]([C@H](O)[C@H](C)C(=O)O)C[C@@]31C)C4)C1=CC(C)(C)OC(C)(C)[C@H]1[C@@H]2O [NODULISPORIC ACID C2] | >142.5 | 7.15
COC(=O)/C(C)=C/CC[C@]1(C)[C@@H](O)CC[C@@]2(C)[C@H]1CC[C@H]1Cc3c([nH]c4cc(CC=C(C)C)c(CC=C(C)C)cc34)[C@@]12C | – | < 7.00
CC(C)=CCc1c2c(cc3c4c([nH]c13)[C@@]1(C)[C@@H](CC[C@@H]3[C@]1(C)CC[C@]1(O)O[C@H](/C=C(\C)C(=O)O)C[C@@]31C)C4)C1=CC(C)(C)OC(C)(C)[C@H]1[C@@H]2O [NODULISPORIC ACID C1] | >146.2 | 7.28
COC(=O)/C(C)=C/C=C/[C@]1(C)[C@@H](O)CC[C@@]2(C)[C@H]1CC[C@H]1Cc3c([nH]c4cc5c(cc34)C3=CC(C)(C)OC(C)(C)[C@H]3C5)[C@@]12C [NODULISPORIC ACID D METHYL ESTER] | – | < 7.00
C=C(C)[C@H]1C(=O)c2c3c(cc4c5c(n1c24)[C@@]1(C)[C@@H](CC[C@H]2[C@](C)(/C=C/C=C(\C)C(=O)OC)[C@@H](O)CC[C@@]21C)C5)C1=CC(C)(C)OC(C)(C)[C@H]1[C@@H]3O | 14.4 | 9.37
C=C(C)[C@H]1Cc2c3c(cc4c5c(n1c24)[C@@]1(C)[C@@H](CC[C@@H]2[C@]1(C)CC[C@]1(O)O[C@H]([C@H](O)[C@H](C)C(=O)O)C[C@@]21C)C5)C1=CC(C)(C)OC(C)(C)[C@H]1[C@@H]3O [NODULISPORIC ACID B2] | >142.9 | 7.00
C=C(C)[C@H]1Cc2c3c(cc4c5c(n1c24)[C@@]1(C)[C@@H](CC[C@H]2[C@](C)(/C=C/C=C(\C)C(=O)OC)[C@@H](O)CC[C@@]21C)C5)C1=CC(C)(C)OC(C)(C)[C@H]1[C@@H]3O | 147.1 | 8.59
C=C(C)[C@H]1Cc2c3c(cc4c5c(n1c24)[C@@]1(C)[C@@H](CC[C@H]2[C@](C)(/C=C/C=C(\C)C(=O)O)[C@@H](O)CC[C@@]21C)C5)C1=CC(C)(C)OC(C)(C)[C@H]1[C@@H]3O [NODULISPORIC ACIDS B] | 150 | 7.76
CC(C)=CCc1c2c(cc3c4c([nH]c13)[C@@]1(C)[C@@H](CC[C@H]3[C@](C)(/C=C/C=C(\C)C(=O)O)[C@@H](O)CC[C@@]31C)C4)C1=CC(C)(C)OC(C)(C)[C@H]1[C@@H]2O [NODULISPORIC ACID C] | 15 | 8.28
C/C(=C\C=C\[C@]1(C)C(=O)CC[C@@]2(C)[C@H]1CC[C@H]1Cc3c([nH]c4cc5c(cc34)C3=CC(C)(C)OC(C)(C)[C@H]3C5)[C@@]12C)C(=O)O [NODULISPORIC ACID D3] | – | < 6.00
C[C@H](C(=O)O)[C@@H](O)[C@@H]1C[C@@]2(C)[C@@H]3CC[C@H]4Cc5c([nH]c6cc7c(cc56)C5=CC(C)(C)OC(C)(C)[C@H]5C7)[C@]4(C)[C@@]3(C)CC[C@]2(O)O1 [NODULISPORIC ACID D2] | – | 7.66
C=C(C)[C@H]1C(=O)c2c3c(cc4c5c(n1c24)[C@@]1(C)C(CC[C@H]2[C@](C)(/C=C/C=C(\C)C(=O)O)[C@@H](O)CC[C@@]21C)C5)C1=CC(C)(C)OC(C)(C)C1[C@@H]3O (stereo not given in full) [NOD ACID A] | 1.5 | 9.57
C=C(C)[C@H]1Cc2c3c(cc4c5c(n1c24)[C@@]1(C)[C@@H](CC[C@@H]2[C@]1(C)CC[C@]1(O)O[C@H](/C=C(\C)C(=O)O)C[C@@]21C)C5)C1=CC(C)(C)OC(C)(C)[C@H]1[C@@H]3O [NODULISPORIC ACID B1] | >147.7 | 6.92
C=C(C)[C@H]1C(=O)c2c3c(cc4c5c(n1c24)[C@@]1(C)[C@@H](CC[C@@H]2[C@]1(C)CC[C@]1(O)O[C@H](/C=C(\C)C(=O)O)C[C@@]21C)C5)C1=CC(C)(C)OC(C)(C)[C@H]1[C@@H]3O [NODULISPORIC ACID A1] | 7.3 | 7.98
C/C(=C\CC[C@]1(C)[C@@H](O)CC[C@@]2(C)[C@H]1CC[C@H]1Cc3c([nH]c4ccccc34)[C@@]12C)C(=O)O [NODULISPORIC ACID F] | 45.9 | < 5.00
C/C(=C\C=C\[C@]1(C)[C@@H](O)CC[C@@]2(C)[C@H]1CC[C@H]1Cc3c([nH]c4cc5c(cc34)C3=CC(C)(C)OC(C)(C)[C@H]3C5)[C@@]12C)C(=O)O [NODULISPORIC ACID] | 92.6 | < 6.00
COC(=O)/C(C)=C/[C@@H]1C[C@@]2(C)[C@@H]3CC[C@H]4Cc5c([nH]c6cc7c(cc56)C5=CC(C)(C)OC(C)(C)[C@H]5C7)[C@]4(C)[C@@]3(C)CC[C@]2(O)O1 [NODULISPORIC ACID D1 METHYL ESTER] | – | < 7.00
COC(=O)[C@@H](C)[C@@H](O)[C@@H]1C[C@@]2(C)[C@@H]3CC[C@H]4Cc5c([nH]c6cc7c(cc56)C5=CC(C)(C)OC(C)(C)[C@H]5C7)[C@]4(C)[C@@]3(C)CC[C@]2(O)O1 [NODULISPORIC ACID D2 METHYL ESTER] | – | < 5.00
C=C(C)[C@H]1C(=O)c2c3c(cc4c5c(n1c24)[C@@]1(C)[C@@H](CC[C@@H]2[C@]1(C)CC[C@]1(O)O[C@H]([C@H](O)[C@H](C)C(=O)O)C[C@@]21C)C5)C1=CC(C)(C)OC(C)(C)[C@H]1[C@@H]3O [NODULISPORIC ACID A12] | 14 | 7.15
C/C(=C\[C@@H]1C[C@@]2(C)[C@@H]3CC[C@H]4Cc5c([nH]c6cc7c(cc56)C5=CC(C)(C)OC(C)(C)[C@H]5C7)[C@]4(C)[C@@]3(C)CC[C@]2(O)O1)C(=O)O [NODULISPORIC ACID D1] | – | < 5.00
C=C(C)[C@H]1C(=O)c2c3c(cc4c5c(n1c24)[C@@]1(C)[C@@H](CC[C@H]2[C@](C)(CC/C=C(\C)C(=O)O)[C@@H](O)CC[C@@]21C)C5)C1=CC(C)(C)OC(C)(C)C1=C3 | >15.1 | 7.64
C=C(C)[C@H]1C(=O)c2c3c(cc4c5c(n1c24)[C@@]1(C)[C@@H](CC[C@H]2[C@](C)(CC/C=C(\C)C(=O)O)[C@@H](O)CC[C@@]21C)C5)C1=CC(C)(C)OC(C)(C)[C@H]1[C@@H]3O [NODULISPORIC ACID A4] | 14.7 | 8.62
CC(C)=CCc1c2c(cc3c4c([nH]c13)[C@@]1(C)[C@@H](CC[C@H]3[C@](C)(CC/C=C(\C)C(=O)O)[C@@H](O)CC[C@@]31C)C4)C1=CC(C)(C)OC(C)(C)C1=C2 | 15.3 | < 7.00
CC(C)=CCc1cc2[nH]c3c(c2cc1CC=C(C)C)C[C@@H]1CC[C@H]2[C@](C)(CC/C=C(\C)C(=O)O)[C@@H](O)CC[C@]2(C)[C@@]31C | – | 5.67

Reference: ChEMBL document CHEMBL1148893, “Nodulisporic acids D-F: structure, biological activities, and biogenetic relationships” (J Nat Prod, 2004)
